Values after ≈ are worked out from the molar mass of the structure shown. Blank lines part the entries; values can stand above or below the compound they belong to. Active and inactive are the calls of the source.
What was measured:
Candida albicans [1] = experiment: Antibiofilm activity against Candida albicans ATCC 10231 assessed as reduction in mature biofilm; assay type: functional
Summary of the method: (§1)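 C. albicans ATCC 10231 biofilm, tested during formation and as mature (48 h) biofilm; compounds tested up to 128 μg/mL. BMIC50 taken as lowest concentration giving 50% decrease of biofilm relative to untreated growth control; three independent experiments in triplicate, median reported.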

Candida albicans [2] = experiment: Antifungal activity against Candida albicans ATCC 10231; assay type: functional
Summary of the method: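 Planktonic C. albicans ATCC 10231 cells; compounds tested up to 128 μg/mL. MIC50 defined as lowest concentration producing 50% growth inhibition; three independent experiments, each in triplicate, values given as median.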

Candida albicans [3] = experiment: Antibiofilm activity against Candida albicans ATCC 10231 assessed as inhibition of biofilm formation; assay type: functional; summary of the method: as §1
[4] = Metal chelating activity assessed as Fe3+-compound complex formation by UV-visible spectrophotometry
Summary of the method: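 Stoichiometry of ligand–Fe3+ complex found by Job's method of continuous variations from UV titration spectra, Job's plot read at 302 nm; stability constant (logKstab) then calculated by UV–Vis spectroscopy for the determined stoichiometry.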

[5] = Metal chelating activity assessed as Cu2+-compound complex formation by UV-visible spectrophotometry
Summary of the method: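 UV–Vis spectroscopic titration of the ligand with Cu2+. The stability constant was calculated from the spectra once the 1:1 stoichiometry was known, and is reported as logKstab ±.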

[6] = Toxicity in Galleria mellonella larvae assessed as survival at 32 ug/ml measured after 48 hrs relative to control; details: at 32 µg/mL
Summary of the method: (§2)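 G. mellonella larvae were injected with 20 μL of compound in sterile water containing less than 1% v/v DMSO, into the last left pro-leg. Doses were 32–512 µg/mL. Survival was scored at 24, 48 and 72 h and is given as the mean percentage of three independent experiments.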

[7] = Toxicity in Galleria mellonella larvae assessed as survival at 256 ug/ml measured after 72 hrs relative to control; details: at 256 µg/mL; summary of the method: as §2
[8] = Toxicity in Galleria mellonella larvae assessed as survival at 512 ug/ml measured after 24 hrs relative to control; details: at 512 µg/mL; summary of the method: as §2
[9] = Toxicity in Galleria mellonella larvae assessed as survival at 32 ug/ml measured after 72 hrs relative to control; details: at 32 µg/mL; summary of the method: as §2
[10] = Toxicity in Galleria mellonella larvae assessed as survival at 128 ug/ml measured after 72 hrs relative to control; details: at 128 µg/mL; summary of the method: as §2
[11] = Toxicity in Galleria mellonella larvae assessed as survival at 256 ug/ml measured after 24 hrs relative to control; details: at 256 µg/mL; summary of the method: as §2
[12] = Metal chelating activity assessed as stoichiometry ratio of 1:1 for Fe3+-compound complex formation by UV-visible spectrophotometry
[13] = Toxicity in Galleria mellonella larvae assessed as survival at 256 ug/ml measured after 48 hrs relative to control; details: at 256 µg/mL; summary of the method: as §2
[14] = Toxicity in Galleria mellonella larvae assessed as survival at 128 ug/ml measured after 24 hrs relative to control; details: at 128 µg/mL; summary of the method: as §2
[15] = Toxicity in Galleria mellonella larvae assessed as survival at 128 ug/ml measured after 48 hrs relative to control; details: at 128 µg/mL; summary of the method: as §2
[16] = Toxicity in Galleria mellonella larvae assessed as survival at 512 ug/ml measured after 72 hrs relative to control; details: at 512 µg/mL; summary of the method: as §2
[17] = Toxicity in Galleria mellonella larvae assessed as survival at 32 ug/ml measured after 24 hrs relative to control; details: at 32 µg/mL; summary of the method: as §2
Candida albicans [18] = experiment: Antibiofilm activity against Candida albicans ATCC 10231 assessed as inhibition of biofilm formation in presence of Fe3+; assay type: functional, organism-based; details: dose 8-128 µg/ml
Summary of the method: (§3)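 C. albicans ATCC 10231 biofilm-formation assay run in culture medium enriched with increasing concentrations of Fe3+ or Cu2+. BMIC50 is the lowest drug concentration giving a 50% decrease of biofilm relative to the untreated growth control. Three independent experiments in triplicate; data reported as percentage of inhibition ± standard deviation.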

[19] = Toxicity in Galleria mellonella larvae assessed as survival at 512 ug/ml measured after 48 hrs relative to control; details: at 512 µg/mL; summary of the method: as §2
[20] = Toxicity in Galleria mellonella larvae assessed as survival at 64 ug/ml measured after 24 hrs relative to control; details: at 64 µg/mL; summary of the method: as §2
[21] = Metal chelating activity assessed as stoichiometry ratio of 1:1 for Cu2+-compound complex formation by UV-visible spectrophotometry
[22] = Toxicity in Galleria mellonella larvae assessed as survival at 64 ug/ml measured after 48 hrs relative to control; details: at 64 µg/mL; summary of the method: as §2
Candida albicans [23] = experiment: Antibiofilm activity against Candida albicans ATCC 10231 assessed as inhibition of biofilm formation in presence of Cu2+; assay type: functional, organism-based; details: dose 8-128 µg/ml; summary of the method: as §3
[24] = Toxicity in Galleria mellonella larvae assessed as survival at 64 ug/ml measured after 72 hrs relative to control; details: at 64 µg/mL; summary of the method: as §2

- MIC50 (Candida albicans [2]): > 128 µg/mL
Compound: Cc1c(OCc2ccccc2)c(=O)ccn1CCCc1ccccc1
- MBIC50 (Candida albicans [1]): >128 µg/mL
- MBIC50 (Candida albicans [3]): >128 µg/mL

- MIC50 (Candida albicans [2]): > 128 µg/mL
Compound: Cc1c(O)c(=O)ccn1CCCn1ccnc1.Cl
- MBIC50 (Candida albicans [1]): >128 µg/mL
- MBIC50 (Candida albicans [3]): >128 µg/mL

- MIC50 (Candida albicans [2]): > 128 µg/mL
Compound: Cc1c(O)c(=O)ccn1CCCCn1ccc(=O)c(O)c1C.Cl.Cl
- MBIC50 (Candida albicans [1]): >128 µg/mL
- MBIC50 (Candida albicans [3]): >128 µg/mL

- MIC50 (Candida albicans [2]): > 128 µg/mL
Compound: Cc1c(OCc2ccccc2)c(=O)ccn1CCCCNC(=O)C(C)c1ccc(C(=O)c2ccccc2)cc1 (centres undefined)
- MBIC50 (Candida albicans [1]): >128 µg/mL
- MBIC50 (Candida albicans [3]): >128 µg/mL

- MIC50 (Candida albicans [2]): > 128 µg/mL
Compound: COc1ccccc1Cn1ccc(=O)c(O)c1C.Cl
- MBIC50 (Candida albicans [1]): >128 µg/mL
- MBIC50 (Candida albicans [3]): >128 µg/mL

- MIC50 (Candida albicans [2]): > 128 µg/mL
Compound: Cc1c(OCc2ccccc2)c(=O)ccn1CCCCCCn1ccc(=O)c(OCc2ccccc2)c1C
- MBIC50 (Candida albicans [1]): >128 µg/mL
- MBIC50 (Candida albicans [3]): >128 µg/mL

- MIC50 (Candida albicans [2]): > 128 µg/mL
Compound: COc1ccccc1Cn1ccc(=O)c(OCc2ccccc2)c1C
- MBIC50 (Candida albicans [1]): >128 µg/mL
- MBIC50 (Candida albicans [3]): >128 µg/mL

- MIC50 (Candida albicans [2]): > 128 µg/mL
Compound: Cc1c(OCc2ccccc2)c(=O)ccn1CCCCNC(=O)Cc1ccccc1
- MBIC50 (Candida albicans [1]): >128 µg/mL
- MBIC50 (Candida albicans [3]): >128 µg/mL

- Activity [4]: Active
- MIC50 (Candida albicans [2]): > 128 µg/mL
Compound: Cc1c(OCc2ccccc2)c(=O)ccn1CCCCNC(=O)C(C)c1ccc(CC(C)C)cc1 (centres undefined)
- MBIC50 (Candida albicans [1]): >128 µg/mL
- MBIC50 (Candida albicans [3]): 32 µg/mL

- MIC50 (Candida albicans [2]): > 128 µg/mL
Compound: Cc1c(OCc2ccccc2)c(=O)ccn1CCCn1ccnc1
- MBIC50 (Candida albicans [1]): >128 µg/mL
- MBIC50 (Candida albicans [3]): >128 µg/mL

- MIC50 (Candida albicans [2]): 32 µg/mL
Compound: Cc1c(O)c(=O)ccn1CCCc1ccccc1.Cl
- MBIC50 (Candida albicans [1]): >128 µg/mL
- MBIC50 (Candida albicans [3]): 32 µg/mL

- MIC50 (Candida albicans [2]): > 128 µg/mL
Compound: Cc1c(O)c(=O)ccn1CCCCNC(=O)C(C)c1ccc(C(=O)c2ccccc2)cc1 (centres undefined)
- MBIC50 (Candida albicans [1]): >128 µg/mL
- MBIC50 (Candida albicans [3]): 128 µg/mL

- MIC50 (Candida albicans [2]): > 128 µg/mL
Compound: Cc1c(OCc2ccccc2)c(=O)ccn1CCCCn1ccc(=O)c(OCc2ccccc2)c1C
- MBIC50 (Candida albicans [1]): >128 µg/mL
- MBIC50 (Candida albicans [3]): 128 µg/mL

- Activity [4]: Active
- MIC50 (Candida albicans [2]): > 128 µg/mL
Compound: Cc1c(OCc2ccccc2)c(=O)ccn1CCCCc1ccccc1
- MBIC50 (Candida albicans [1]): >128 µg/mL
- MBIC50 (Candida albicans [3]): >128 µg/mL

- Activity [5]: Active
- Activity [4]: Active
- MIC50 (Candida albicans [2]): 4 µg/mL (≈ 10.4 µM)
Compound: Cc1c(O)c(=O)ccn1CCCCNC(=O)C(C)c1ccc(CC(C)C)cc1 (centres undefined)
- MBIC50 (Candida albicans [1]): >128 µg/mL
- MBIC50 (Candida albicans [3]): 128 µg/mL

Compound: Cc1c(O)c(=O)ccn1CCCCc1ccccc1.Cl
- survival at 48 h [6]: 100%
- survival at 72 h [7]: 100%
- survival at 24 h [8]: 100%
- survival at 72 h [9]: 100%
- survival at 72 h [10]: 100%
- Activity [5]: Active
- survival at 24 h [11]: 100%
- MBIC50 (Candida albicans [1]): >128 µg/mL
- Activity [4]: Active
- MIC50 (Candida albicans [2]): 16 µg/mL
- Activity [12]: Active
- MBIC50 (Candida albicans [3]): 16 µg/mL
- survival at 48 h [13]: 100%
- survival at 24 h [14]: 100%
- survival at 48 h [15]: 100%
- survival at 72 h [16]: 86%
- survival at 24 h [17]: 100%
- inhibition (Candida albicans [18]): Dose-Dependent Effect
- survival at 48 h [19]: 96%
- survival at 24 h [20]: 100%
- Activity [21]: Active
- survival at 48 h [22]: 100%
- inhibition (Candida albicans [23]): Dose-Dependent Effect
- survival at 72 h [24]: 100%

- MIC50 (Candida albicans [2]): > 128 µg/mL
Compound: Cc1c(O)c(=O)ccn1CCCCNC(=O)Cc1ccccc1
- MBIC50 (Candida albicans [1]): >128 µg/mL
- MBIC50 (Candida albicans [3]): >128 µg/mL

- MIC50 (Candida albicans [2]): > 128 µg/mL
Compound: Cc1c(O)c(=O)ccn1CCCCCn1ccc(=O)c(O)c1C.Cl.Cl
- MBIC50 (Candida albicans [1]): >128 µg/mL
- MBIC50 (Candida albicans [3]): 128 µg/mL

- MIC50 (Candida albicans [2]): > 128 µg/mL
Compound: Cc1c(O)c(=O)ccn1CCCCCCn1ccc(=O)c(O)c1C.Cl.Cl
- MBIC50 (Candida albicans [1]): >128 µg/mL
- MBIC50 (Candida albicans [3]): >128 µg/mL

- MIC50 (Candida albicans [2]): 8 µg/mL (≈ 21.6 µM)
Compound: Cc1c(O)c(=O)ccn1CCCCNC(=O)Cc1ccc(CC(C)C)cc1
- MBIC50 (Candida albicans [1]): 128 µg/mL
- MBIC50 (Candida albicans [3]): 64 µg/mL

- MIC50 (Candida albicans [2]): > 128 µg/mL
Compound: Cc1c(OCc2ccccc2)c(=O)ccn1CCCCNC(=O)Cc1ccc(CC(C)C)cc1
- MBIC50 (Candida albicans [1]): >128 µg/mL
- MBIC50 (Candida albicans [3]): 64 µg/mL

Compound: Cc1c(O)c(=O)ccn1C [DEFERIPRONE]
- MBIC50 (Candida albicans [1]): 128 µg/mL
- MIC50 (Candida albicans [2]): 128 µg/mL (≈ 920 µM)
- MBIC50 (Candida albicans [3]): 32 µg/mL

- MIC50 (Candida albicans [2]): > 128 µg/mL
Compound: Cc1c(OCc2ccccc2)c(=O)ccn1CCCCCn1ccc(=O)c(OCc2ccccc2)c1C
- MBIC50 (Candida albicans [1]): >128 µg/mL
- MBIC50 (Candida albicans [3]): >128 µg/mL

Source: ChEMBL document CHEMBL4834441, “Design, synthesis and biological evaluation of a series of iron and copper chelating deferiprone derivatives as new agents active against Candida albicans” (Bioorg Med Chem Lett, 2021)
